Bioassay records: PubChem BioAssay, The Scripps Research Institute Molecular Screening Center
Shown are actives, neighbours in structure and some others; about 1.4% of the full set was active somewhere.
PLCb3 inh: blocks human PLC-beta3 enzyme activity | Q01970 | Purified PLC-beta3, fluorogenic substrate, fluorescence | inhibition, % at 12.2 µM | actives 0.18% (n = 370,000) | AID 720704;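 also: 0% = median of compound wells on plate and 100% = full blocker control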
DNA FID counter: counter-screen for HCV NS3 helicase inhibitors: DNA intercalator displacement | actives 0.17% (n = 290,000) | DNA fluorescent intercalator displacement, fluorescence | inhibition, % at 7.9 µM; in the data active = inhibition above about 37%;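 also: 0% = vehicle and 100% = reference compound; higher means more ethidium bromide displaced from hairpin DNA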
Tn6 DDE FP: inhibitors of Tn6 peptide binding to human fibrin DD(E); actives 0.21% (n = 370,000); inhibition, % at 8.3 µM; P02675; Fibrin DD(E) TRITC-Tn6 fluorescence polarization displacement;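 active = inhibition above a per-campaign cutoff: mean of compounds within control limits plus 3 SD, cut at about 15% in these data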;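 also: 0% = median of all compound wells on the plate and 100% = blocking peptide control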
PLC-gamma1 inh: inhibitors of human phospholipase C gamma1; P19174; purified PLC-gamma1, fluorogenic substrate, fluorescence; inhibition, % at 12.2 µM; actives 0.84% (n = 370,000); AID 720700; in the data active = inhibition above about 9.5%
Tn7 DDE FP: DD(E)-Tn7 binding inhibition, primary FP screen | FP displacement of FITC-Tn7 peptide from fibrin DD(E); 0% = median of compound wells per plate | inhibition, % at 8.3 µM | actives 0.13% (n = 370,000) | AID 720508;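 active = inhibition above the mean of compounds falling within the control limits plus 3 SD of them, cut at about 14% in these data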;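 also: 0% = plate median of compound wells and 100% = 10 µM Aha-Tn7 peptide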
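System: human fibrin DD(E); quantity: Fibrin-DD(E) at 2 µM final; also added: fluorescent Tn7 probe at 0.1 µM; compound dosing: single nominal test concentration of 8.3 µM per compound; schedule: 10 min preincubation, 3 h with tracer, room temperature; detection: fluorescence polarization of the labelled Tn7 tracer; repeats: one replicate per compound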
PLCg1 ctr: inhibits human PLC-gamma1 in PLC-beta3 counter-screen. shares compounds with PLC-gamma1 inh. purified PLC-gamma1, fluorogenic substrate, fluorescence. inhibition, % at 12.3 µM. actives 3.1% (n = 3,300); in the data active = inhibition above about 9.5%
PLCbeta3 conf: human PLC-beta3 inhibition, confirmation. shares compounds with PLC-gamma1 inh. purified PLC-beta3, fluorogenic substrate fluorescence. inhibition, % at 12.3 µM. actives 1% (n = 3,300)
The depositor's hits bear a star; i = inactive; / = no result shown. Rule as the data show it, unless noted: active = inhibition above about 11%; inactive = the rest.

SMILES	PLCb3 inh	DNA FID counter	Tn6 DDE FP	PLC-gamma1 inh	Tn7 DDE FP	PLCg1 ctr	PLCbeta3 conf
CCN(CC(=O)Nc1ccccc1C(F)(F)F)C(=O)c1oc2c(Cl)cccc2c1C	6.5	/	2.2	12.7*	4.3	4.3	-0.6
C/C(=N/NC(=O)c1ccccc1)c1ccc(NC(=O)C(F)(F)F)cc1	10.6*	-2.2	-1.6	8.2	-1.1	-4.0	-1.0
Cn1ncc([N+](=O)[O-])c1C(=O)Nc1ccc(C2CCCCC2)cc1	0.6	2.4	7.4	3.1	-2.6	/	/
CCc1ccc(C(=O)CSc2nc(C)cc(=O)[nH]2)cc1	-20.2	-17.0	8.3	-1.5	0.4	/	/
Cc1cccc(CS(=O)(=O)Cc2ccc(C(=O)O)o2)c1	2.5	-2.1	-3.4	10.6*	0.0	-6.1	0.2
Clc1ccc(Cl)c2sc(N3CCCC3)nc12	1.0	-2.5	-8.4	1.9	3.3	/	/
CC(C)Oc1cccc(C(=O)NC(=S)Nc2ccc(Cl)c(C(=O)O)c2)c1	-5.6	-35.7	-5.9	10.4*	-3.2	-8.6	-4.1
OC(CN1CCNCC1)Cn1c2ccccc2c2ccccc21 (configuration not stated)	-1.5	15.4	-8.6	-0.5	-5.9	/	/
CCOC(=O)C(C(=O)NCCCN1CCOCC1)C1CCCCC1 (configuration not stated)	1.9	1.3	-4.5	1.2	0.9	/	/
Oc1ccc(/C=N/NC(=S)Nc2cccnc2)c(O)c1O	-4.0	-2.0	4.0	11.5*	-3.2	-4.6	-8.4
O=S(=O)(NCCOCCNS(=O)(=O)c1ccccc1)c1ccccc1	4.9	-1.9	2.9	11.0*	5.2	6.3	-1.5
COC(=O)C(NC(=O)CCc1c(C)nc2ncnn2c1C)C(C)C (configuration not stated)	3.1	1.2	0.1	9.7*	-0.7	-5.2	0.1
O=C(/C=C/c1cccc([N+](=O)[O-])c1)NCc1cccnc1	11.2*	-0.4	-2.9	2.6	1.2	-5.9	-0.3
Cc1ccc(Nc2n[nH]c(C)c2[N+](=O)[O-])cc1	1.2	5.7	-0.7	-0.4	3.6	/	/
C=CCn1c(COc2ccc(CC)cc2)nnc1SC/C(O)=C(\C#N)c1nc2ccccc2[nH]1	-47.8	-11.6	-8.7	-36.4	1.3	/	/
CSc1ccc(C(c2c(C(=O)O)[nH]c3ccccc23)c2c(C(=O)O)[nH]c3ccccc23)cc1	-21.8	-8.1	0.3	-7.1	0.0	/	/
Cc1ccc(S(=O)(=O)Cc2nc3ccccc3c(=O)[nH]2)cc1	19.0*	-0.4	-5.3	-1.7	0.1	-16.1	9.4
CC(C)NC(=O)c1cc2c(C(F)(F)F)nn(C)c2s1	5.4	-0.5	-0.2	0.4	-6.5	/	/
Cc1ccc(-c2nn(CC(=O)N3CCOCC3)c(=O)c3ccccc23)cc1S(=O)(=O)N(C)C	-1.7	-25.2	-3.3	10.4*	-1.4	-1.7	-2.8
CCOC(=O)c1c(S(=O)(=O)Nc2ccc(F)cc2Cl)c(C)n(C)c1C	0.5	-29.1	4.9	11.4*	3.0	-1.8	-1.3
Nc1nc2n[nH]nc2c(=O)[nH]1	9.0	/	6.1	3.2	4.4	/	/
C/C(=N\N=C1\NC(=O)CS1)c1cccs1	6.3	-7.0	2.8	13.1*	-4.0	1.6	3.0
CCOc1ccc(NC(=O)N2CC(C)OC(C)C2)cc1 (configuration not stated)	-0.3	-8.9	3.7	3.7	1.3	/	/
Cc1ccc(C)c(N(Cc2ccccc2F)S(C)(=O)=O)c1	-0.2	-15.2	13.9	10.4*	3.0	-1.4	1.2
CC(C)OCCCn1c(=S)[nH]c2cc3c(cc2c1=O)OCO3	1.4	-7.6	4.4	0.0	4.4	/	/
SMILES	PLCb3 inh	DNA FID counter	Tn6 DDE FP	PLC-gamma1 inh	Tn7 DDE FP	PLCg1 ctr	PLCbeta3 conf
Cn1nnnc1SCc1ccc(F)cc1	3.4	-1.2	8.4	2.5	-0.1	/	/
COc1ccccc1NS(=O)(=O)c1ccc(NN=C2CCCCC2)c([N+](=O)[O-])c1	6.5	5.4	-1.3	10.9*	-0.7	5.2	5.7
O=C(CCCN=C1NS(=O)(=O)c2ccccc21)OCC(=O)c1ccccc1	-4.0	/	-3.8	-3.3	1.1	/	/
O=C(Cn1ccc([N+](=O)[O-])n1)NCc1ccco1	-0.8	-1.7	-1.4	1.3	1.3	/	/
Fc1ccccc1-c1nc(NCCCN2CCOCC2)c2ccccc2n1	2.4	22.6	2.4	-2.1	7.2	/	/
CC(=O)OCC(=O)Nc1ccc(Cl)cc1Cl	3.1	-4.2	3.8	10.3*	-3.7	-4.8	-2.0
C=CCSc1n[nH]c(-c2ccc(OC)cc2)n1	1.0	-7.0	-1.2	0.0	-1.5	/	/
CCOC(=O)c1c(C)oc2cc(Br)c(OC)cc12	1.4	0.6	5.4	9.8*	2.0	-4.1	-4.1
COc1ccc(CNC(=O)c2ccc3c(c2)N(C)CCS3)cc1	i	-17.3	0.9	i	2.9	/	/
CCc1ccc(S(=O)(=O)Nc2ccc(Br)cn2)cc1	-8.8	-10.5	5.7	-1.3	-0.1	/	/
O=C(CN1CCCC1)OCCCC1CCCCC1	-6.9	-2.1	2.1	-1.1	-2.0	/	/
Cc1cc(C(=O)N/N=C/c2cccnc2)n[nH]1	-2.4	-1.3	8.0	10.4*	-3.9	-2.6	0.4
Cc1cc(C)nc(N/N=C/c2ccccc2OCc2ccc([N+](=O)[O-])cc2)n1	8.8	-0.9	-0.4	13.5*	-6.4	-0.1	0.9
Cc1cc(C)cc(OCC(=O)NNC(=O)c2cc3ccccc3o2)c1	-0.7	-14.6	0.1	-3.4	8.6	/	/
CC1Cc2nc(SCC(=O)N3CCCCC3)n(C)c(=O)c2S1 (configuration not stated)	-4.0	/	-6.9	-4.0	5.9	/	/
C[C@H](CO)N1C[C@H](C)[C@@H](CN(C)S(C)(=O)=O)Oc2c(NC(=O)Nc3ccc(C(F)(F)F)cc3)cccc2C1=O	11.9*	/	-16.5	8.5	-9.7	-4.0	1.9
O=C(c1ccc(CN2CCOCC2)cc1)N1CCN(Cc2ccccc2)CC1	0.6	-9.4	2.6	2.8	10.4	/	/
CCOC(=O)Cc1c[nH]c(=S)[nH]c1=O	1.8	-2.5	-0.4	11.0*	-0.6	-4.2	0.3
CCN(CC)S(=O)(=O)c1ccc(OC)c(NC(=S)Nc2cccc(C)c2)c1	/	-4.6	/	/	/	/	/
